According to BindingDB's records for doi:10.1021/acs.jmedchem.7b00693 (The University of Tokyo, 2017):

Each compound was assayed against Probable G-protein coupled receptor 34 (Mus musculus, UniProt Q9R1K6) (assay: Agonist activity at mouse GPR34 expressed in HEK293 cells co-transfected with AP-TGFalpha/chimeric Galphaq/i1 assessed as induction of ectodomain shedding of membrane bound AP-TGFalpha after 1 hr).
Sequence of Probable G-protein coupled receptor 34 (Q9R1K6 whole entry, the tested form may be a part): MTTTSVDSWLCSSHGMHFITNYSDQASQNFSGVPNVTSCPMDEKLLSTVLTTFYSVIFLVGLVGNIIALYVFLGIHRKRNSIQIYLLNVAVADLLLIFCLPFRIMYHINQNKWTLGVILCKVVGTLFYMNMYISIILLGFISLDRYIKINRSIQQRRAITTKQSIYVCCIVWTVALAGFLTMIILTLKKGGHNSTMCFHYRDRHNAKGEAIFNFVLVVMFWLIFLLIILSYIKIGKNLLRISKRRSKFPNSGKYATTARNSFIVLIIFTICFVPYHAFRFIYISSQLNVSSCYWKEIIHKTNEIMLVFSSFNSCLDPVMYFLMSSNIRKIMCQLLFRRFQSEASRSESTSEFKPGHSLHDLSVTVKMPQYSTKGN
Method in brief: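 HEK293A cells transiently co-transfected with AP-TGFα, chimeric Gαq/i1 and GPR34 (human for line 1, mouse for line 3) or empty vector (mock). After 24 h, cells were suspended in HBSS with 5 mM HEPES pH 7.4 and preincubated 30 min with 10 μM (final) Ki16425. Compounds in HBSS with 0.01% fatty acid-free BSA were added for 1 h at 37 °C. AP activity in medium and on cells was read as OD405 with p-NPP after 1 h at room temperature.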
With CCCCCCOCC#CCOc1ccccc1CCC(=O)OCCCOP(=O)(O)OC[C@H](N)C(=O)O the EC50 was > 3.16 µM.
With CCCCCCOc1cccc(COc2ccccc2CCC(=O)OCCCOP(=O)(O)OC[C@H](N)C(=O)O)c1 the EC50 was > 3.16 µM.
For N[C@@H](COP(=O)(O)OCCCOC(=O)CCc1ccccc1OCc1cccc(OCc2ccccc2)c1)C(=O)O, the EC50 was > 3.16 µM.
In the case of CCCCCCCC/C=C\CCCCCCCC(=O)OCCCOP(=O)(O)OC[C@H](N)C(=O)O, the EC50 is reported as > 3.16 µM.
In the case of N[C@@H](COP(=O)(O)OCCCOC(=O)CCc1ccccc1OCc1cccc(-c2ccccc2)c1)C(=O)O, the EC50 is reported as > 3.16 µM.
In the case of CC(C)(C)c1ccccc1Oc1cccc(COc2ccccc2CCC(=O)OCCCOP(=O)(O)OC[C@H](N)C(=O)O)c1, the EC50 is reported as > 3.16 µM.
